A selection: hits, their analogues and other compounds. The true share with any hit is near 2.8%.
TNAP inh noacc = TNAP (human) inhibition, acceptor-free conditions. AID 1012. inhibition, % at 20 µM. P05186. actives 0.26% (n = 200,000). purified TNAP, CDP-star luminescence, 30 min;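 active = tissue-nonspecific alkaline phosphatase inhibition above about 50% at 20 µM in the single-dose screen, limit read from the data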
Target sequence (P05186 whole entry, looked up): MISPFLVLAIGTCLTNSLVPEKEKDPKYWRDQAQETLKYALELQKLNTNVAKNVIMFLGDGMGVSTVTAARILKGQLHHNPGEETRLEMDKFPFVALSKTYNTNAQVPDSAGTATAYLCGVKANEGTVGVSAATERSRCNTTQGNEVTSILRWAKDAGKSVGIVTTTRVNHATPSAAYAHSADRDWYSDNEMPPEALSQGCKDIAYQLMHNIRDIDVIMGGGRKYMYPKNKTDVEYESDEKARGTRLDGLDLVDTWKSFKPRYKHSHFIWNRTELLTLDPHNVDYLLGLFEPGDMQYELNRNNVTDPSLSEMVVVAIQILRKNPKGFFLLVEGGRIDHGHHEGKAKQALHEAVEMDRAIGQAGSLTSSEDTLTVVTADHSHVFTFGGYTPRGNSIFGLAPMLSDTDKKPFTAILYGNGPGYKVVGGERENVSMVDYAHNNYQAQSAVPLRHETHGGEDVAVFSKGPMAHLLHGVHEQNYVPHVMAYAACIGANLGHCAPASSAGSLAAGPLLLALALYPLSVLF
RAM network inh = yeast RAM network inhibition. inhibition, % at 50 µM. S. cerevisiae dse1pr::URA3 reporter, 5-FOA growth OD615, 2 d; analog-sensitive cbk1-as2 kinase mutant strain. actives 1.8% (n = 190,000);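 active = inhibition above a set limit, 3 SD over mean compound inhibition, cut at about 8.4% in these data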;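 note: inhibition rescues growth on 5-FOA so higher OD means more RAM inhibition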
TNAP inh hi DEA = inhibitors of human TNAP at high phosphate acceptor concentration; AID 1135; inhibition, % at 20 µM; purified TNAP, CDP-star luminescence, 1 M DEA; actives 0.03% (n = 200,000);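 active = over 50% inhibition of tissue-nonspecific alkaline phosphatase at 20 µM in the single-dose screen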
Yeast lifespan up = yeast lifespan extension | S. cerevisiae growth with nicotinamide, OD615; deaD strain in restrictive glucose medium | inhibition of the nicotinamide effect, % at 10 µM | actives 0.68% (n = 130,000) | AID 775;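 active = inhibition above a set limit, placed 3 SD over the median of all compounds, cut at about 26% in these data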
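Assay system: engineered S. cerevisiae DeaD replicative-lifespan strain, galactose-grown log-phase cells; medium: restrictive CSMM-D dextrose medium; also added: nicotinamide, 1.5 mM, co-present with compound; schedule: 48 h compound exposure at 30 °C, humidified; detection: absorbance at 615 nm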
Yeast growth inh = chemicals that inhibit yeast BB579 growth in restrictive medium (lifespan-shortening candidates); S. cerevisiae BB579 growth, OD615, 48 h; inhibition, % at 10 µM; actives 0.51% (n = 140,000);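 active = inhibition above a set limit, 3 SD over the mean compound inhibition, cut at about 44% in these data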
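System: DeaD yeast strain BB579; buffer or medium: CSMM-D dextrose restrictive medium; technique: OD at 615 nm; schedule: 4 h cell preincubation, 48 h compound exposure, 30 °C humidified; doses: single 10 µM dose; controls: amphotericin B 10 µg/mL, positive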
TNAP act hiacc = increases human TNAP activity under high phosphate acceptor concentration | 200,000 tested, under 10 active | purified TNAP, CDP-star luminescence, 1 M DEA, 30 min; active compounds read high; 0 = EDTA background, 1 = DMSO-only activity | activation factor at 20 µM;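 active = activation factor at least 2 at 20 µM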
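Measured by: Luminescent substrate turnover signal | Test system: Human TNAP | Input: TNAP 1/800 final | Dosing: 20 µM single point | Schedule: 30 min, room temperature | Controls: EDTA wells as negative control, DMSO wells as positive control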
Hits are given with their value; - = inactive; . = no result shown.

SMILES | TNAP inh noacc | RAM network inh | TNAP inh hi DEA | Yeast lifespan up | Yeast growth inh | TNAP act hiacc
CCCCOc1ccc(C(=O)NNC(=S)NC(=O)CC)cc1 | - | - | - | - | 48 | -
O=C1/C(=C\c2ccc(Br)o2)SC(=Nc2ccccc2)N1c1ccccc1 | - | 11.0 | - | - | - | -
C=CCn1c(SCC(=O)N2CCc3ccccc3C2)nnc1-c1ccncc1 | - | - | - | - | - | -
COC(=O)c1c(-c2ccc(F)cc2)csc1NC(=O)c1ccco1 | - | - | - | - | - | -
N#C/C(=C/c1ccc(CNC(=O)C(=O)Nc2cc(Cl)cc(Cl)c2)o1)C(=O)NCc1cccnc1 | - | 8.6 | - | - | - | -
N#Cc1c(/N=C/c2ccccc2)oc(-c2ccccc2)c1-c1ccccc1 | - | - | - | . | - | -
Cc1ccc(C(C(=O)NCC2CCCO2)N(Cc2ccccc2)C(=O)c2ccc(-c3ccccc3)[nH]2)o1 (stereo unspecified) | - | 10 | - | - | - | -
CC(c1cccs1)N(C)Cc1nc(CCc2ccccc2)no1 (stereo unspecified) | - | - | - | . | . | -
COc1cccc(-c2nc(C(N)=O)c3[nH]c(=O)n(-c4cccc(Cl)c4)c3n2)c1OC | - | 11.1 | - | - | - | -
CCCOc1ccc(C(=O)CCC(=O)OCC(=O)Nc2cc(C)on2)cc1 | - | - | - | - | - | -
Cc1ccc(NC(=O)CN2C(=O)c3ccccc3C2=O)nc1 | - | - | - | . | . | -
COc1ccc(S(=O)(=O)N2CCCCC2)cc1NC(=O)CSc1ncnc2ccccc12 | - | - | - | - | - | -
O=C(c1cccc(S(=O)(=O)NCCOc2ccccc2)c1)N1CCN(c2ncccn2)CC1 | - | - | - | - | - | -
COc1ccc(Cc2nc(-c3ccc(-n4cccc4)cc3)no2)cc1 | - | - | - | - | - | -
O=C(CN1CCCCCC1=O)N1CCN(S(=O)(=O)c2cccs2)CC1 | - | - | - | . | . | -
CCCCC(c1nnnn1CC1CCCO1)N1CCN(c2nc3ccccc3s2)CC1 (stereo unspecified) | - | - | - | 73 | - | -
CCN(CC)c1ccc(NC(=O)CC2Oc3ccccc3NC2=O)c(C)c1 (stereo unspecified) | - | - | - | - | - | -
N#CCCn1cc(C(=O)Nc2ccc(C(=O)O)cc2)c(-c2ccc([N+](=O)[O-])cc2)n1 | - | 8.8 | - | . | . | -
O=c1[nH]c(SCc2ccc(Cl)cc2)nc2ccccc12 | - | - | - | . | . | -
CC(=O)Nc1ccc(-c2csc(NCc3ccco3)n2)cc1 | - | - | - | . | - | -
O=C(NN1C(=O)c2ccccc2NC1c1ccco1)c1ccc([N+](=O)[O-])cc1 (stereo unspecified) | - | - | - | . | . | -
COc1ccc(CNC(=O)C(c2cccs2)N(Cc2ccco2)C(=O)Cc2cccs2)cc1 (stereo unspecified) | - | 10.6 | - | . | - | -
Cn1cc([N+](=O)[O-])c(C(=O)Nc2ccc(Br)cn2)n1 | - | - | - | - | - | -
Cc1sc2nc(C3CCCCC3)nc(SCC(=O)N3CC(=O)Nc4ccccc43)c2c1C | - | 8.5 | - | - | - | -
CN1CCS/C1=C/C=C1\SC(=S)N(CC(=O)O)C1=O | - | - | - | . | . | -
SMILES | TNAP inh noacc | RAM network inh | TNAP inh hi DEA | Yeast lifespan up | Yeast growth inh | TNAP act hiacc
Cc1cccc(C(=O)NC(=S)NNC(=O)c2cccs2)c1 | - | - | - | - | 49.0 | -
N#C/C(=C/c1cn(-c2ccccc2)nc1-c1cccc(OCc2ccc(F)cc2)c1)C(=O)NCCCn1ccnc1 | - | - | - | - | 63 | -
O=C(CSc1ccc2ccccc2n1)NCCC1=CCCCC1 | - | 8.6 | - | - | - | -
Cc1ccc(C(=O)COC(=O)CCc2ccc(S(=O)(=O)N3CCCCC3)cc2)cc1 | - | - | - | - | - | -
CN(C)CCCN(C(=O)c1cccs1)c1nc(-c2ccccc2)cs1 | - | - | - | - | - | -
COC(=O)CN(c1ccc(OC)cc1)S(=O)(=O)c1ccc(OC)c(OC)c1 | - | - | - | - | - | -
O=C(OCC#CCSc1nnc(-c2ccccc2)o1)c1ccco1 | - | - | - | - | - | -
C/C(N)=C(/C#N)C(=O)COC(=O)c1cccc2ccccc12 | - | - | - | - | - | -
CCc1cccc(NC(=O)C2CCCC2)c1 | - | - | - | - | - | -
Nc1ncnc(N2CCc3ccccc32)c1[N+](=O)[O-] | - | - | - | . | . | -
CC(C)(C)n1nnnc1C(c1cccnc1)N(Cc1ccccc1)Cc1ccco1 (stereo unspecified) | - | - | - | - | - | -
Cc1cc(O)c(/C=N/Nc2ccccc2)c(=O)o1 | - | - | - | - | 86.8 | -
Cc1ccc(S(=O)(=O)N2CCCCC2)cc1NC(=O)COC(=O)C1=COCCO1 | - | - | - | . | . | -
CCOC(=O)c1ccc(N/C=C\C(=O)c2cccc(OC)c2)cc1 | - | 10 | - | - | - | -
O=C(CCCc1nc2ccccc2s1)N1CCN(c2ccccc2)CC1 | - | - | - | - | - | -
COCCCNC(=S)NCCNc1nc2c(C)c(C)ccc2cc1C#N | - | 9.6 | - | . | . | -
O=S(=O)(Nc1ccc(Cc2ccncc2)cc1)c1cccs1 | - | - | - | - | - | -
CCN(C(=O)CSc1nnc(-c2ccncc2)n1Cc1ccccc1)C1CCS(=O)(=O)C1 (stereo unspecified) | - | - | - | . | . | -
CC(C)n1nnc2c(=O)oc3ccccc3c21 | - | - | - | - | - | -
O=C(NC(=S)NNC(=O)c1cccs1)c1ccco1 | - | - | - | 29.3 | - | -
Cc1ccccc1Oc1cc(-n2ncc(Cl)c(Cl)c2=O)ncn1 | - | - | - | 46 | - | -
O=Cc1cc2ccccc2nc1SCc1ccc(Cl)c(Cl)c1 | - | 8.6 | - | - | - | -
CCN(c1cccc(C)c1)S(=O)(=O)c1ccc2c3c(cccc13)C(=O)N2 | - | 8.5 | - | . | - | -
CS(=O)(=O)c1nsc2nc(=O)c(/C=C3\C=Nc4ccccc43)c(N)n12 | - | 9.9 | - | . | . | -
COc1cc(NC(=S)N2CCc3ccccc3C2)cc(OC)c1 | - | - | - | . | . | -
O=C(Nc1scc(-c2cccs2)c1C(=O)O)c1cccs1 | - | - | - | 35 | - | -
CC(C)(C)c1cc(NCCCn2ccnc2)n2ncc(-c3ccc(Cl)cc3)c2n1 | - | - | - | - | 86 | -
CC(C)c1ccc2c(c1)C1(NN=C(c3ccccc3)S1)C(=O)N2 (stereo unspecified) | - | - | - | . | 78.2 | -

Bioassay records as filed in PubChem BioAssay.
